Experimental data reported in ChEMBL document CHEMBL6134793, “Synthesis and structure-activity study of the antimicrobial lipopeptide brevibacillin” (RSC Med Chem, 2024).
In brackets after ≈: the same amount, converted by molar mass. Activity calls are given as the source filed them. No cut-off for these calls is given here.

How the values were obtained:
[1] = test system: Clostridium perfringens; assay: Antimicrobial activity against Clostridium perfringens ATCC 3628 assessed as growth inhibition by microdilution assay; type: functional
Method in brief: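 Broth microdilution: twofold serial peptide dilutions in reinforced clostridial medium (RCM), seeded with about 1 × 10^4 cfu per well, incubated 20 h at 37 °C. Working solution 512 μg mL−1 made from a 2 mg mL−1 stock in water with 10% DMSO. Growth read as absorbance at 595 nm. MIC taken as the lowest concentration giving complete inhibition of visible growth; run in triplicate.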

[2] = Cytotoxicity against human Caco-2 cells assessed as inhibition of cell viability incubated for 48 hrs by Cell Titer GLO assay; type: toxicity, cell-based
Method in brief: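 Caco-2 cells in DMEM with 10% FCS, seeded 25 000 per well, adhered overnight, then given peptide at 2–256 μg mL−1 in complete medium for 48 h at 37 °C, 5% CO2. Controls: cisplatin 125 μM; 0.1% DMSO medium. Viability by ATP luminescence (CellTiter-Glo) versus untreated cells; IC50 from dose–response; mean ± SEM of at least three independent experiments.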

[3] = test system: Listeria monocytogenes; assay: Antimicrobial activity against Listeria monocytogenes ATCC 19111 assessed as growth inhibition by microdilution assay; type: functional
Method in brief: (§1)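 Twofold serial microdilution of peptide (stocks 2 mg mL−1, diluted to 512 μg mL−1 in water with 10% DMSO) in strain medium, about 1 × 10^4 cfu per well. Media: TSB 20 h 37 °C (S. aureus, L. monocytogenes, B. subtilis, E. faecalis); LB 20 h 37 °C (P. aeruginosa, S. enterica, E. coli); Brucella 48 h 37 °C (C. coli). A595 read; MIC = lowest concentration with no visible growth; triplicate.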

[4] = test system: Staphylococcus aureus; assay: Antimicrobial activity against Staphylococcus aureus ATCC 6538 assessed as growth inhibition at 128 ug/ml by radial diffusion assay; type: functional, organism-based; conditions: dose 128.0 µg/ml
Method in brief: (§2)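 Agar well diffusion. Overnight cultures inoculated at 1% into 0.75% soft agar (TSB for S. aureus, LB for P. aeruginosa). Each well received 80 μL of peptide at 128 μg mL−1 in water with 10% DMSO; 10% DMSO served as negative control. Inhibition zone diameter scored after strain-specific incubation.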

[5] = Hemolytic activity in human erythrocytes at 128 to 256 ug/ml measured after 1 hr by absorbance based assay; type: toxicity, cell-based; conditions: erythrocyte, dose 128-256 µg/ml
Method in brief: (§3)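 Washed human donor erythrocytes at 1% hematocrit in PBS pH 7.4 exposed to twofold peptide dilutions (final 2–256 μg mL−1, up to 1% DMSO) for 1 h at 37 °C. After centrifugation, supernatant A405 read. % hemolysis relative to PBS (0%) and 1% Triton X-100 (100%). Triplicate; mean ± SEM.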

[6] = test system: Escherichia coli; assay: Antimicrobial activity against Escherichia coli ATCC 25922 assessed as growth inhibition by microdilution assay; type: functional; method in brief: as §1
[7] = test system: Campylobacter coli; assay: Antimicrobial activity against Campylobacter coli ATCC 33559 assessed as growth inhibition by microdilution assay; type: functional; method in brief: as §1
[8] = test system: Pseudomonas aeruginosa; assay: Antimicrobial activity against Pseudomonas aeruginosa ATCC […] assessed as growth inhibition by microdilution assay; type: functional; method in brief: as §1
[9] = Antimicrobial activity against Salmonella enterica serovar Newport ATCC 6962 assessed as growth inhibition by microdilution assay; type: functional, Salmonella enterica subsp. enterica serovar Newport; method in brief: as §1
[10] = test system: Bacillus subtilis; assay: Antimicrobial activity against Bacillus subtilis ATCC 23957 assessed as growth inhibition by microdilution assay; type: functional; method in brief: as §1
[11] = test system: Pseudomonas aeruginosa; assay: Antimicrobial activity against Pseudomonas aeruginosa ATCC […] assessed as growth inhibition at 128 ug/ml by radial diffusion assay; type: functional, organism-based; conditions: dose 128.0 µg/ml; method in brief: as §2
[12] = test system: Enterococcus faecalis; assay: Antimicrobial activity against Enterococcus faecalis ATCC 29212 assessed as growth inhibition by microdilution assay; type: functional; method in brief: as §1
[13] = test system: Staphylococcus aureus; assay: Antimicrobial activity against Staphylococcus aureus ATCC 6538 assessed as growth inhibition by microdilution assay; type: functional; method in brief: as §1
[14] = test system: Campylobacter coli; assay: Bacteriostatic activity against Campylobacter coli ATCC 33559 measured after 48 hrs by microdilution assay; type: functional, organism-based
Method in brief: (§4)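 MIC wells showing complete inhibition were sampled, 10 μL spread on agar and incubated 48 h under strain conditions; MBC = lowest concentration giving no growth on agar. MIC by broth microdilution (TSB 20 h 37 °C for S. aureus; Brucella 48 h 37 °C for C. coli). Triplicate.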

[15] = test system: Staphylococcus aureus; assay: Bactericidal activity against Staphylococcus aureus ATCC 6538 measured after 48 hrs by microdilution assay; type: functional, organism-based; method in brief: as §4
[16] = Hemolytic activity in human erythrocytes at 128 ug/ml measured after 1 hr by absorbance based assay relative to control; type: toxicity, cell-based, Erythrocyte; conditions: at 128 µg/mL, read-out: Activity; method in brief: as §3
[17] = Hemolytic activity in human erythrocytes at 256 ug/ml measured after 1 hr by absorbance based assay relative to control; type: toxicity, cell-based, Erythrocyte; conditions: at 256 µg/mL, read-out: Activity; method in brief: as §3
[18] = test system: Staphylococcus aureus; assay: Antimicrobial activity against Staphylococcus aureus ATCC 6538 assessed as diameter of growth inhibition at 128 ug/ml by radial diffusion assay; type: functional; conditions: dose 128 µg/ml; method in brief: as §2
[19] = Hemolytic activity in human erythrocytes assessed as fold decrease at 256 ug/ml measured after 1 hr by absorbance based assay relative to brevibacillin; type: toxicity, cell-based; conditions: erythrocyte, dose 256 µg/ml; method in brief: as §3
[20] = test system: Staphylococcus aureus; assay: Bacteriostatic activity against Staphylococcus aureus ATCC 6538 assessed as MBC/MIC ratio by microdilution assay; type: functional; method in brief: as §4
[21] = test system: Pseudomonas aeruginosa; assay: Antimicrobial activity against Pseudomonas aeruginosa ATCC […] assessed as diameter of growth inhibition at 128 ug/ml by radial diffusion assay; type: functional; conditions: dose 128 µg/ml; method in brief: as §2
[22] = test system: Campylobacter coli; assay: Bacteriostatic activity against Campylobacter coli ATCC 33559 assessed as MBC/MIC ratio by microdilution assay; type: functional; method in brief: as §4

Row | Compound | MIC [1] [µg/mL] | IC50 at 48 h [2] [µg/mL] | MIC [3] [µg/mL] | growth inhibition (qualitative call) [4] | MIC [6] [µg/mL] | MIC [7] [µg/mL] | MIC [8] [µg/mL] | MIC [9] [µg/mL] | MIC [10] [µg/mL] | growth inhibition (qualitative call) [11] | MIC [12] [µg/mL] | MIC [13] [µg/mL] | hemolysis at 1 h, 128 ug/ml [16] [%] | hemolysis at 1 h, 256 ug/ml [17] [%] | also measured
1 | C/C=C(/NC(=O)[C@@H](O)[C@@H](C)CC)C(=O)N[C@@H](CC(C)C)C(=O)N[C@H](CCCN)C(=O)N[C@H](C(=O)N[C@H](C(=O)N[C@H](C(=O)N[C@H](CCCCN)C(=O)N[C@H](C(=O)N[C@H](C(=O)N[C@@H](CCCCN)C(=O)N[C@H](Cc1ccc(O)cc1)C(=O)N[C@@H](CC(C)C)C(=O)N[C@H](C(=O)O)C(C)C)C(C)C)C(C)C)C(C)C)[C@@H](C)CC)[C@@H](C)CC | > 128 | > 256 | 128 | inactive | > 128 | 32 | > 128 | > 128 | > 128 | inactive | > 128 | > 128 |  |  | Activity [5]: Non-toxic
2 | C/C=C(/NC(=O)[C@@H](O)[C@@H](C)CC)C(=O)N[C@@H](CC(C)C)C(=O)N[C@H](CCCN)C(=O)N[C@H](C(=O)N[C@H](C(=O)N[C@H](C(=O)N[C@H](CCCCN)C(=O)N[C@H](C(=O)N[C@H](C(=O)N[C@@H](CCCCN)C(=O)N[C@H](Cc1ccc(O)cc1)C(=O)N[C@@H](CC(C)C)C(=O)N[C@H](CO)C(C)C)C(C)C)C(C)C)C(C)C)[C@@H](C)CC)[C@@H](C)CC | 4 | 10.9 (≈ 6.88 µM) | 2 | Active | 32 | 8 | 1 | 64 | 1 | Active | 4 | 2 | 9.6 | 25.2 | Activity [14]: Active; Activity [15]: Active
3 | C/C=C(/NC(=O)[C@@H](O)[C@@H](C)CC)C(=O)N[C@@H](CC(C)C)C(=O)N[C@H](CCCN)C(=O)N[C@H](C(=O)N[C@H](C(=O)N[C@H](C(=O)N[C@H](CCCCN)C(=O)N[C@H](C(=O)N[C@H](C(=O)N[C@@H](CCCCN)C(=O)N[C@H](Cc1ccc(O)cc1)C(=O)N[C@@H](CC(C)C)C(=O)N[C@H](C(N)=O)C(C)C)C(C)C)C(C)C)C(C)C)[C@@H](C)CC)[C@@H](C)CC | 16 | 16.6 (≈ 10.4 µM) | 2 | Not active; Exhibited Small Decrease In Activity | > 128 | > 128 | 4 | > 128 | 4 | Not active; Exhibited Small Decrease In Activity | 16 | 8 | 11.8 | 30.1 | 
4 | CC[C@@H](NC(=O)[C@@H](O)[C@@H](C)CC)C(=O)N[C@@H](CC(C)C)C(=O)N[C@H](CCCN)C(=O)N[C@H](C(=O)N[C@H](C(=O)N[C@H](C(=O)N[C@H](CCCCN)C(=O)N[C@H](C(=O)N[C@H](C(=O)N[C@@H](CCCCN)C(=O)N[C@H](Cc1ccc(O)cc1)C(=O)N[C@@H](CC(C)C)C(=O)N[C@H](CO)C(C)C)C(C)C)C(C)C)C(C)C)C(C)C)C(C)C | 8 | 32.4 (≈ 20.8 µM) | 4 | Not active; Exhibited Small Decrease In Activity | 64 | 16 | 2 | > 128 | 4 | Not active; Exhibited Small Decrease In Activity | > 128 | 2 | 1.2 | 4.2 | 
5 | C/C=C(/NC(=O)[C@@H](O)[C@@H](C)CC)C(=O)N[C@@H](CC(C)C)C(=O)N[C@H](CCCN)C(=O)N[C@H](C(=O)N[C@H](C(=O)N[C@H](C(=O)N[C@H](CCCCN)C(=O)N[C@H](C(=O)N[C@H](C(=O)N[C@@H](CCCCN)C(=O)N[C@H](Cc1ccc(O)cc1)C(=O)N[C@@H](CC(C)C)C(=O)N[C@H](CO)C(C)C)C(C)C)C(C)C)C(C)C)C(C)C)C(C)C | 16 | 87.5 (≈ 56.2 µM) | 4 |  | 64 | 32 | 4 | > 128 | 8 |  | 32 | 4 | 0.65 |  | Activity [18]: 11 mm; fold change (FC) [19]: 25; Ratio [20]: 8; Activity [21]: 12 mm
6 | CC[C@H](NC(=O)[C@@H](O)[C@@H](C)CC)C(=O)N[C@@H](CC(C)C)C(=O)N[C@H](CCCN)C(=O)N[C@H](C(=O)N[C@H](C(=O)N[C@H](C(=O)N[C@H](CCCCN)C(=O)N[C@H](C(=O)N[C@H](C(=O)N[C@@H](CCCCN)C(=O)N[C@H](Cc1ccc(O)cc1)C(=O)N[C@@H](CC(C)C)C(=O)N[C@H](CO)C(C)C)C(C)C)C(C)C)C(C)C)[C@@H](C)CC)[C@@H](C)CC | 2 | 10 (≈ 6.3 µM) | 0.5 | Not active; Exhibited Small Decrease In Activity | > 128 | 4 | 1 | > 128 | 1 | Not active; Exhibited Small Decrease In Activity | 2 | 1 | 15.5 | 58.7 | Ratio [22]: 8
